From ChEMBL document CHEMBL1275352, “Selection of evodiamine as a novel topoisomerase I inhibitor by structure-based virtual screening and hit optimization of evodiamine derivatives as antitumor agents” (J Med Chem, 2010)
Active and inactive are the calls of the source. The calls are words filed in the database; no cut-off is given here.

What was measured:
[1] = biological target: T1, DNA topoisomerase 1 (Homo sapiens) (UniProt P11387); assay: Inhibition of DNA topoisomerase 1-mediated supercoiled Escherichia coli pBR322 DNA relaxation by UV transilluminator analysis
T1 sequence (whole entry): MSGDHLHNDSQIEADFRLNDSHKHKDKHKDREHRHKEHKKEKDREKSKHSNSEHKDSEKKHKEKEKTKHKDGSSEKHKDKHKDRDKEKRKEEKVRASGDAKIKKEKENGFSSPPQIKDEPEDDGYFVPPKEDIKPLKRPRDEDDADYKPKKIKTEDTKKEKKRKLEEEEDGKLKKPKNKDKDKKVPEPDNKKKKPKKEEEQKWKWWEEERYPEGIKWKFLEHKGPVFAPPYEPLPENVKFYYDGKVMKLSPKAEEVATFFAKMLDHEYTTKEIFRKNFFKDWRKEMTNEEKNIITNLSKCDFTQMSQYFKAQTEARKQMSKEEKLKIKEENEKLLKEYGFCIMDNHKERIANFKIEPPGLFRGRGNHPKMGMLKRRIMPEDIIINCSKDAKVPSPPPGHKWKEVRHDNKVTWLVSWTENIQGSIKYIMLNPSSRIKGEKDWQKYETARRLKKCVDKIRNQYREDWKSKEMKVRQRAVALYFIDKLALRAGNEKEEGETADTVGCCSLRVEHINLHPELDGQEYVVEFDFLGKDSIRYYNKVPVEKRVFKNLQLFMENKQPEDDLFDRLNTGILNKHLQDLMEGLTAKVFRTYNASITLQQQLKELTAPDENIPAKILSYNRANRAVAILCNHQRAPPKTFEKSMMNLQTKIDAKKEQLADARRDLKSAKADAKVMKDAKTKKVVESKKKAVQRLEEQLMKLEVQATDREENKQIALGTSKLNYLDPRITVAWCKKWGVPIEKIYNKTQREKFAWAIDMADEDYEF
Procedure, shortened: (§1)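 Purified topoisomerase I was incubated with supercoiled DNA, and inhibition of relaxation by the enzyme was scored. Compounds were tested at concentrations ranging from 1 to 500 μM; an initial screen was run at 500 μM and active compounds were retested at lower concentrations.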

LoVo = assay: Cytotoxicity against human LoVo cells after 3 days by MTT assay; type: functional, cell-based; conditions: Homo sapiens, LoVo, 72 h; read-out: IC50
[2] = biological target: T1, DNA topoisomerase 1 (Homo sapiens); assay: Inhibition of DNA topoisomerase 1-mediated supercoiled Escherichia coli pBR322 DNA relaxation at 100 uM by UV transilluminator analysis; conditions: 500 uM; in the assay text read “500 uM” for “100 uM”; procedure, shortened: as §1
MDA-MB-435 = assay: Cytotoxicity against human MDA-MB-435 cells after 3 days by MTT assay; type: functional, cell-based; conditions: Homo sapiens, MDA-MB-435, 72 h; read-out: IC50
A549 = assay: Cytotoxicity against human A549 cells after 3 days by MTT assay; type: functional, cell-based; conditions: Homo sapiens, A549, 72 h; read-out: IC50
[3] = biological target: T1, DNA topoisomerase 1 (Homo sapiens); assay: Inhibition of DNA topoisomerase 1-mediated supercoiled Escherichia coli pBR322 DNA relaxation at 10 uM by UV transilluminator analysis; procedure, shortened: as §1

- inhibition [1]: Dose-dependent effect
- inhibition [2]: Active
- inhibition [3]: Active
Structure (SMILES): Cc1ccc(S(=O)(=O)c2cc3c(c4nsnc24)C(=O)c2ccccc2C3=O)cc1
- IC50 (LoVo): 43 µM
- IC50 (MDA-MB-435): 25 µM
- IC50 (A549): 0.5 µM
